# Source: PubChem (several laboratories)
# Myeloid diff MLP: compounds promoting myeloid differentiation | ER-HoxA9 myeloid progenitors, lysozyme-GFP differentiation, flow cytometry | calls only at 10 µM | 360,000 tested, 1% active | AID 624256;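 active = normalized GFP-positive differentiation at or above the plate's own cutoff, the solvent-only control mean plus 3 SD; inconclusive = no clear call, values can overlap the other calls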;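 note: cells exposed to compound for four days before flow analysis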
# beta cell repl: induces beta-cell replication in MIN6 cells. MIN6 cells proliferation, ATPlite luminescence, 48 h; cells starved in 0.2% serum; 100% = growth in 10% serum. proliferation, % at 10 µM. 330,000 tested, 0.29% active. AID 2380;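 active = compounds whose signal lies at least 3.5 SD above the mean of all wells on their plate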
# SENP1 inh: blocks the human SENP1 SUMO protease catalytic domain; Q9P0U3; recombinant SENP1 catalytic domain, CyPet-SUMO1-YPet FRET cleavage; inhibition, % at 10 µM; 360,000 tested, 0.21% active; AID 624204;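 active = inhibition at least 30% at 10 µM, raw YFP signal under a set limit, fluorescence ratio 0.5 to 1.5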
#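 Assay system: hSENP1 catalytic domain, recombinant. Amount: SENP1 enzyme, 20 pM final. Schedule: 50 min reaction, RT, dark. Technique: FRET, CFP and YFP emission. Control set: no-enzyme wells low, DMSO-plus-enzyme wells high control.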
# DAGLB inh: blocks human DAGLB lipase activity | HEK293T DAGLB membrane lysate, EnzChek fluorogenic substrate | inhibition, % at 5.17 µM | 340,000 tested, 0.059% active; in the data active = inhibition above about 34%
# MT1-MMP act inh: inhibitors of human MT1-MMP activation | GFP/RFP ratio change, % at 20 µM | P50281 | 360,000 tested, 0.061% active | HT1080 RFP-PRO-GFP cells, GFP/RFP ratio fluorescence, overnight; percent of plate control window, DMSO zero;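 active = GFP/RFP ratio change of at least 30% with cell ATP level not reduced by more than half and red fluorescence within 50% of control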
#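 Material: RFP-PRO-GFP reporter HT1080 cells. Dosing: single-point 20 µM compound, 1% DMSO. Controls: DMSO and RFP-L50D-GFP cell wells. Timing: cells overnight before dosing, compound overnight, 37 °C, 5% CO2. Measure: GFP/RFP fluorescence ratio.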
# NRP1-CendR mod: alters CendR peptide binding to human NRP-1 | FAM-RPARPAR peptide binding to NRP-1, fluorescence polarization | 360,000 tested, 0.85% active | O14786 | AID 602438 | inhibition, % at 25 µM;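 active = inhibition or corrected inhibition above about 18%, plus a signal ratio from 0.5 to 1.5, limit read from the data, passing the limit was not always enough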
# Target sequence (O14786 whole entry, looked up): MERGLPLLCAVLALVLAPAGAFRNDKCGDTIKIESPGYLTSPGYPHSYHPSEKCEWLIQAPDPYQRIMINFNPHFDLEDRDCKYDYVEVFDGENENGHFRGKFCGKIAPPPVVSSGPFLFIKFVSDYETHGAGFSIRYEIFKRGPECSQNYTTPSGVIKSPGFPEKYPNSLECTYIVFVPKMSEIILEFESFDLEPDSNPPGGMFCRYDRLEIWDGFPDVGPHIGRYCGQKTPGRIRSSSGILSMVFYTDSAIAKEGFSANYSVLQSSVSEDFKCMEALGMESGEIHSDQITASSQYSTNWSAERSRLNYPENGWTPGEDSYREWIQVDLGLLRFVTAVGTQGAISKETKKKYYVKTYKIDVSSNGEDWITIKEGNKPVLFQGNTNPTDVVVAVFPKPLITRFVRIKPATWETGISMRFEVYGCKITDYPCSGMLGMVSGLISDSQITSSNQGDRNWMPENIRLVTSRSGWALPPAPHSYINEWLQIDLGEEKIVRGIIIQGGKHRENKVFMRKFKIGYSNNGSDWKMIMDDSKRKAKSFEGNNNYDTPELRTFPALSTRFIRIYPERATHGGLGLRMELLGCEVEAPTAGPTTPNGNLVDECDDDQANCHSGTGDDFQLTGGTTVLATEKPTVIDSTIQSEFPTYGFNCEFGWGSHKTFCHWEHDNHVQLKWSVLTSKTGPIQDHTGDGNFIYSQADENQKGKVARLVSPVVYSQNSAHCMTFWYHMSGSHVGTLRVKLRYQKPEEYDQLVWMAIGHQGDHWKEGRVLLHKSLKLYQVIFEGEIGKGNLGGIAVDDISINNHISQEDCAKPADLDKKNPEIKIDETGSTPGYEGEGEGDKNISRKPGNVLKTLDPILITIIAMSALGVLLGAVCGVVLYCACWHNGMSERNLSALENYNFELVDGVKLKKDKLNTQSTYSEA
# Myeloid diff CP1: compounds promoting myeloid differentiation. shares compounds with Myeloid diff MLP. ER-HoxA9 myeloid progenitors, GFP/Mac1 double-positive flow. calls only. 2,300 tested, 2% active;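 active = share of green or green-and-red cells above 9 and 9% in run 1 or 4 and 3% in run 2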
# GFP autofluor: compound fluorescence in myeloid differentiation counter-screen | ER-HoxA9 myeloid progenitors, no estrogen, GFP autofluorescence flow cytometry; vehicle wells 0%, positive control 100% | 2,300 tested, 7.4% active | shares compounds with Myeloid diff MLP | fluorescence response, % (concentration not given with the values);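 active = over 5% cells positive for green fluorescent reporter, or over 2% positive for both it and APC stain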
# MT1-MMP conf: MT1-MMP (human) activation inhibition, single-concentration validation; shares compounds with MT1-MMP act inh; AID 652235; 200 tested, 10% active; inhibition, % at 20 µM; HT1080 RFP-PRO-GFP cells, GFP and RFP fluorescence ratio, overnight;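 active = inhibition of at least 50% in the primary cell screen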
# Hits are given with their value; - = inactive; ? = inconclusive; . = no result given; + = active, no number. Compounds with a hit are over-represented: about 2.4% of the library has one in this group of screens.
SMILES,Myeloid diff MLP,beta cell repl,SENP1 inh,DAGLB inh,MT1-MMP act inh,NRP1-CendR mod,MT1-MMP conf,others
CSC1=NSC2=NC(=O)/C(=C\c3cccs3)C(=N)N12,-,.,-,-,35.2,-,-,
Cc1nn(CC(=O)NCc2ccccc2Cl)c(C)c1[N+](=O)[O-],+,-,-,-,-,-,.,Myeloid diff CP1=-;GFP autofluor=-
CC(C)NC(=O)NC(=O)COC(=O)/C=C/c1ccccc1[N+](=O)[O-],-,-,-,-,-,-,.,
CN(c1cc2c(c3c1ccn3C)C1CCC2C1)C1CCCCC1 (stereo unspecified),-,.,-,.,34.9,-,-,
O=C(O)c1cccc(N2C(=O)c3cc([N+](=O)[O-])cc4cc([N+](=O)[O-])cc(c34)C2=O)c1,-,-,-,-,41.9,26.5,-,
CCC(=O)N1CCC1(C)C(=O)Nc1ccc(F)cc1 (stereo unspecified),-,.,-,.,34.1,-,-,
Cc1cc(C)nc(NS(=O)(=O)c2ccc(NC(=O)c3nn(-c4ccccc4)ccc3=O)cc2)n1,-,-,-,-,-,-,.,
O=[N+]([O-])c1ccc(N2CCCCC2)s1,-,-,-,-,32.2,-,-,
Cc1ccc(-n2ncc(-c3nnc(SCC(=O)NC4CCCC4)o3)c2N)cc1C,-,-,-,-,-,-,.,Myeloid diff CP1=-;GFP autofluor=-
C#CC[N+]1(CC#Cc2cccc(C)c2)CCCCC1,-,-,-,-,-,-,.,Myeloid diff CP1=-;GFP autofluor=-
CN(CC(=O)Nc1cc([N+](=O)[O-])ccc1Cl)Cc1ccc(Br)cc1,-,-,-,-,35.9,-,-,Myeloid diff CP1=-;GFP autofluor=-
COc1ncccc1-c1nnn(-c2ccccc2)n1,-,-,-,-,-,-,.,
COc1cccc2[nH]c3c(N4CCCCC4)ncnc3c12,-,-,-,-,32.0,-,-,
CN1/C(=C/C=C/c2n(C)c3cc([N+](=O)[O-])c([N+](=O)[O-])cc3[n+]2C)C(C)(C)c2ccccc21,+,.,-,-,96.6,-,94.3,Myeloid diff CP1=-;GFP autofluor=7.2
COc1ccccc1C(=O)NC(=S)/C=C1/N(C)c2ccccc2C1(C)C,?,-,-,-,55.0,-,-,
Cc1cc2cc(CNC(=O)c3ccc(S(=O)(=O)N4CCCCC4)cc3)ccc2n1C,-,-,-,-,40,-,-,
Cc1ccc(CNc2ncc(-c3ccc4c(c3)OCO4)n2C)cc1,-,-,-,-,-,-,.,
O=[N+]([O-])c1ccc(N/N=C/c2cccc(O)c2O)c(S(=O)(=O)N2CCOCC2)c1,-,-,-,-,-,-,.,
O=c1[nH][nH]cc1C=Nc1ccc(Cl)cc1Cl,-,-,-,-,-,-,.,
CC1CCN(CC(=O)Nc2ccccc2C#N)CC1,+,-,-,-,-,-,.,Myeloid diff CP1=-;GFP autofluor=-
Cc1cc(C)nc(-n2ncc3c2CC(c2ccccc2)CC3=O)n1 (stereo unspecified),-,-,-,-,-,-,.,
CC1CCCCN1S(=O)(=O)c1ccc2c(c1)CCN2C(=O)C1CC1 (stereo unspecified),-,-,-,-,-,-,.,
O=C(NC1CC(=O)N(c2ccc(F)cc2)C1)C(=O)c1c[nH]c2ccccc12 (stereo unspecified),-,-,-,-,-,-,.,
Cc1ccc2oc(=O)c3cnn(CC(=O)N4CCN(c5ccccc5)CC4)c3c2c1,-,-,-,-,-,-,.,
Cc1ccc(S(=O)(=O)N(CC(=O)NC2CCCC2)c2cccc(C)c2)cc1,-,-,-,-,-,-,.,
SMILES,Myeloid diff MLP,beta cell repl,SENP1 inh,DAGLB inh,MT1-MMP act inh,NRP1-CendR mod,MT1-MMP conf,others
O=C(Nc1ccc(Oc2ccccc2)cc1)c1csc([C@@H]2C[C@H](O)[C@@H](CO)O2)n1,-,.,-,.,-,-,.,
COc1cc(/C=C/c2cc(OC(C)=O)c3ccccc3n2)c(OC(C)=O)c([N+](=O)[O-])c1,-,-,-,-,37,-,-,
COc1ccc(C)cc1N=Nc1ccc(O)c2ncccc12,?,.,-,-,30.6,-,-,
COc1ccc(NC(=O)c2ccccc2OCc2c(C)noc2C)cc1OC,-,-,-,-,-,-,.,
COc1ccc(-n2c(SCC(=O)Nc3cc(C)on3)nc3ccccc3c2=O)cc1Cl,-,-,-,-,-,-,.,Myeloid diff CP1=-;GFP autofluor=-
COc1ccc(Br)cc1CNc1ccc(O)cc1,-,-,-,-,52.4,-,-,
O=S(=O)(c1ccc2nc(COc3ccc(Cl)cc3Cl)[nH]c2c1)N1CCOCC1,?,-,-,-,35.0,-,-,
CN(CCCC(=O)O)c1ccc(N=Nc2ccc([N+](=O)[O-])cc2)cc1,-,-,-,-,53,-,-,
Cc1cccc[n+]1CC(=O)/C=C1\N(C)c2ccccc2C1(C)C,-,-,-,-,41.3,-,-,
CCCS(=O)(=O)NCc1ccc2c(c1)cc(C)n2C,-,-,-,-,34,-,-,
COC(=O)N/N=C(\CCC(=O)O)c1cccs1,-,-,-,-,-,-,.,
CN1/C(=C\C(=O)CN2C(=O)NC3(CCCCCC3)C2=O)C(C)(C)c2ccccc21,+,-,-,-,33.7,-,-,
CCOC(=O)C1(CCOC)CCN(Cc2cccc(OCc3ccccc3)c2)CC1,-,-,-,-,-,-,.,
Cc1ccccc1N1CC(=O)N(c2ccccc2C)CC1=O,-,-,-,-,36.2,-,-,
CCN(Cc1ccc(Br)s1)C(=O)CSc1nnc(C2CC2)n1C1CC1,-,.,-,-,-,-,.,
CCN1C(=O)/C(=C2\C=Cc3ccccc3N2CC)SC1=S,-,-,-,-,99,-,-,
CCn1c2ccccc2nc2cc3c(cc21)c(Cl)c(=O)c1ccccc13,?,.,-,-,35.7,-,-,
CCOC(=O)Cc1csc(NC(=O)c2sc3nc4ccc(CC)cc4cc3c2N)n1,-,-,-,-,-,-,.,Myeloid diff CP1=-;GFP autofluor=-
COc1cc(-c2cc(=O)c3c(O)c(OC)c(OC)cc3o2)cc(OC)c1O,-,-,-,-,31.2,-,-,
COc1ccccc1N1CCN(C(=O)c2cc(-c3ccccc3)on2)CC1,-,-,-,-,-,-,.,
CCNCC(=O)Nc1c(C)cccc1C,-,-,-,-,-,-,.,
C[C@H](CO)N1C[C@H](C)[C@H](CN(C)Cc2ccncc2)Oc2cc(-c3ccccc3F)ccc2S1(=O)=O,-,.,-,-,-,-,.,Myeloid diff CP1=-;GFP autofluor=-
